{"data": "Assay results gathered from unrelated publications"}
{"SMILES": "COc1ccc2c(c1)CN(C(=O)CCN1CCC(Cc3ccccc3)CC1)CC[S@@+]2[O-]", "host": "male human", "matrix": "plasma", "route": "intravenous", "dose": "0.15 mg/kg", "setting": "healthy volunteers", "quantity": "Cmax", "value": "349 ng/mL"}
{"SMILES": "Cc1cc(-c2nccc3c2ccn3CC(=O)Nc2ccc(-c3cnccn3)cn2)ccn1", "host": "human", "matrix": "plasma", "route": "oral", "dose": "40 mg", "setting": "single dose", "quantity": "Cmax", "value": "0.345 µM"}
{"SMILES": "CN(C)C(=O)c1cc2cnc(Nc3ccc(-c4ccc5c(=O)cc(N6CCOCC6)oc5c4)cc3)nc2n1C1CCCC1.Cl", "host": "BALB/c mouse", "matrix": "plasma", "route": "oral", "dose": "20 mg/kg", "quantity": "Tmax", "value": "54 min"}
{"SMILES": "CCOCC(=O)N1CCC[C@H](C(=O)NCc2nc(-c3ccc(C)nc3)cs2)C1", "matrix": "Caco-2", "quantity": "efflux ratio", "value": 3.8}
{"SMILES": "O=C(COc1ccc(Cl)cc1)NC12CC(c3nnc([C@H]4C[C@@H](OC(F)(F)F)C4)o3)(C1)C2", "host": "human", "matrix": "plasma", "route": "oral", "dose": "200 mg", "setting": "multiple doses, once daily, steady state, healthy volunteers", "quantity": "Cmax", "value": "16.2 µM"}
{"SMILES": "COCC(=O)N1CCC[C@H](C(=O)NCc2nc(-c3ccc(C#N)cc3)cs2)C1", "matrix": "Caco-2", "quantity": "efflux ratio", "value": 2.2}
{"SMILES": "COc1ccc(-c2c(Nc3ccccn3)[nH]c3c(C4=CCCCC4)c(-c4ccccc4)nn3c2=O)cc1", "host": "human", "matrix": "plasma", "route": "oral", "dose": "400 mg once daily", "setting": "multiple doses, patients", "quantity": "Cmax", "value": "3200 ng/mL"}
{"SMILES": "CC(C)n1c(C2CCNCC2)nc2c([N+](=O)[O-])c(Br)c(Br)cc21", "host": "human", "matrix": "plasma", "route": "oral", "dose": "75 mg", "setting": "patients", "quantity": "Cmax", "value": "60.5 ng/mL"}
